How the values were obtained:
CYFIP1 [1] = molecular target: CYFIP1 (Homo sapiens, UniProt Q7L576); experiment: Avidin-biotin pull down with biotinylated stapled peptides, western blot; format: binding; settings: 2.5 µM versus 10 µM biotinylated peptide, MDA-MB-231 cells
Method in brief: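 MDA-MB-231 cells exposed to biotin-labelled stapled test peptides at 2.5 or 10 µM, with biotinylated scrambled peptides as controls. Lysates incubated overnight at 4 °C with immobilised avidin resin. Pulled-down material resolved by SDS-PAGE and western blotted for CYFIP1.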

WASF3-CYFIP1 complex = WASF3-CYFIP1 complex (Homo sapiens, UniProt Q7L576); experiment: Immunoprecipitation of WASF3, western blot for CYFIP1; format: cell-based; settings: MDA-MB-231 cells treated with peptide, IP of WASF3
WASF3-CYFIP1 complex, sequence (Q7L576 whole entry): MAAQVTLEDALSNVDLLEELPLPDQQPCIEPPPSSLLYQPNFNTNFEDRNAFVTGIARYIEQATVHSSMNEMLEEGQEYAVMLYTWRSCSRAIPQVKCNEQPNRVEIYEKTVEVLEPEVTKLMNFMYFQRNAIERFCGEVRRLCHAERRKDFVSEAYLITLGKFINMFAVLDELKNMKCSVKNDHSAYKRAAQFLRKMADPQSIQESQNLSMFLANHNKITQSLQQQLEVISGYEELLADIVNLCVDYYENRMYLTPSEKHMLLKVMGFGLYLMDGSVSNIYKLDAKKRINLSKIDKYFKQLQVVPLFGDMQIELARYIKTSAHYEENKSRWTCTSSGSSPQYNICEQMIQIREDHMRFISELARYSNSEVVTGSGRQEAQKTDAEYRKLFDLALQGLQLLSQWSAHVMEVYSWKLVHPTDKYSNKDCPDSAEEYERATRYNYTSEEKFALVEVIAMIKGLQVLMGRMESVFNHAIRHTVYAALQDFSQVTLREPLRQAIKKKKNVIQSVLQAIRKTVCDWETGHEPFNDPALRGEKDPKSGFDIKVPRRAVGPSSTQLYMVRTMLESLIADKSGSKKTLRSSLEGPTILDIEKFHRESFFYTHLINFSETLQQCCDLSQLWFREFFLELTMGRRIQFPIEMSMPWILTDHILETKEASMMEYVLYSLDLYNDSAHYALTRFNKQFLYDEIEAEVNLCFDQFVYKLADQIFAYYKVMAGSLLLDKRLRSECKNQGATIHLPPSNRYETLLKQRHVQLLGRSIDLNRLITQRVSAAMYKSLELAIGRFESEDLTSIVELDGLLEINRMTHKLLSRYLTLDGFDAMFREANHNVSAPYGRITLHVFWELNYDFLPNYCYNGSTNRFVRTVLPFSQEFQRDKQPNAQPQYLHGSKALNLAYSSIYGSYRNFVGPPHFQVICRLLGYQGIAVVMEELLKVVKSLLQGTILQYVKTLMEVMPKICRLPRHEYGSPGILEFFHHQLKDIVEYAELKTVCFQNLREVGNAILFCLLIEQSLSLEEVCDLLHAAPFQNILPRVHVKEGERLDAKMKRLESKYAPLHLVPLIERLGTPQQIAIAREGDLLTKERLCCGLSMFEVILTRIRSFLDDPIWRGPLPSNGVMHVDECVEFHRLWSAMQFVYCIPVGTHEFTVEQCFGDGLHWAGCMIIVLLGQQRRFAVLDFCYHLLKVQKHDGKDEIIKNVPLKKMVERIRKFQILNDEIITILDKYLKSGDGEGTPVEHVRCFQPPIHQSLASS
WASF3-CYFIP1 complex, sequence (Q9Y2A7 whole entry partner): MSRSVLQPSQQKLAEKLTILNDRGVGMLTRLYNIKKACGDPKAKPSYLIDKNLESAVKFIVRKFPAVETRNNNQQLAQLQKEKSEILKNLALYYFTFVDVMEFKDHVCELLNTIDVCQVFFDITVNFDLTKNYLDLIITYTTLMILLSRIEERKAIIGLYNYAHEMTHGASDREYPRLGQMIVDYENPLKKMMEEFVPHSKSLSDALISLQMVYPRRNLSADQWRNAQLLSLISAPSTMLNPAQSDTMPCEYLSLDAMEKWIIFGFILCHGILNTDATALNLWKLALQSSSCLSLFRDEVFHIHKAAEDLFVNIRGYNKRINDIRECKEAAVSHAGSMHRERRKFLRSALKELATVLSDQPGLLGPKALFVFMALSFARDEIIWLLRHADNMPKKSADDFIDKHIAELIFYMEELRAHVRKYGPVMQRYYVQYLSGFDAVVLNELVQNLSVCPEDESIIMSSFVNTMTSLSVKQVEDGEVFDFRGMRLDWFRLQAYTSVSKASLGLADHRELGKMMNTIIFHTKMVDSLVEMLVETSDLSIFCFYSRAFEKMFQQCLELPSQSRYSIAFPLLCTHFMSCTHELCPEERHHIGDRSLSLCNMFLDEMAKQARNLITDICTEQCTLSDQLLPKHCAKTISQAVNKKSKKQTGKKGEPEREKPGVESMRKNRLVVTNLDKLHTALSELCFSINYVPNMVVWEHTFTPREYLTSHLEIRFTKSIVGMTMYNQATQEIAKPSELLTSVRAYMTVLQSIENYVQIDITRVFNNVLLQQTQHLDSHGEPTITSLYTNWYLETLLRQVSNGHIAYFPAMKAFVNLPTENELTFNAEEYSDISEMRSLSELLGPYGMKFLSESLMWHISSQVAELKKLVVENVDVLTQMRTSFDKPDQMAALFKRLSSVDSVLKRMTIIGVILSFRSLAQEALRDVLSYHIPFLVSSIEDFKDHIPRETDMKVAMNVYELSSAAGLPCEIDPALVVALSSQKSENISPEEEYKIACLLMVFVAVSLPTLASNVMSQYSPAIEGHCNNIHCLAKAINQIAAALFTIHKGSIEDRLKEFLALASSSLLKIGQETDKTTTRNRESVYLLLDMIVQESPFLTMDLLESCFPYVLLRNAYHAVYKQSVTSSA

[2] = test system: breast or prostate cancer cells; experiment: MTS cell proliferation assay; format: cell-based; settings: 10 µM, over 24 hours
[3] = test system: breast and prostate cell lines; experiment: Scratch wound; format: cell-based; settings: scratch wound assay, compared with DMSO and scrambled peptide
[4] = test system: breast and prostate cancer cells; experiment: Transwell invasion assay; format: cell-based; settings: for reduction of invasion potential: Transwell, 24 hours, 10 µM, compared with SCR peptides or DMSO; for dose dependence of suppression of cell invasion: high dose 10 µM versus low dose 2.5 µM
[5] = test system: WASF3 phosphorylation in MDA-MB-231 cells; experiment: WASF3 phosphorylation status; format: cell-based; settings: for WASF3 phosphorylation levels: MDA-MB-231 cells in serum
Method in brief: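 MDA-MB-231 cells were treated with stapled peptides, the scrambled control peptide, or the HSP90 inhibitor 17-AAG for comparison. WASF3 was immunoprecipitated, with IgG IP as the negative control. Immunoblots were probed with the PY20 antibody for phosphorylation and with WASF3 antibody for total protein.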

WASF3 = WASF3 protein levels by western blot; format: cell-based; settings: MDA-MB-231 cells cultured in serum
CYFIP1 [6] = experiment: CYFIP1 protein levels by western blot; format: cell-based; settings: 24 hours treatment
KISS1 = KISS1 levels by western blot; format: cell-based; settings: MDA-MB-231 cells, compared with scrambled peptides
[7] = molecular target: Rac1/2 binding to the WASF3 complex (Homo sapiens, UniProt Q7L576); experiment: IP with WASF3 antibodies, western blot for Rac1/Rac2; format: cell-based; settings: MDA-MB-231 cells
Rac1/2 binding to the WASF3 complex, sequence (Q7L576 whole entry): as the sequence (Q7L576 whole entry) above
Rac1/2 binding to the WASF3 complex, sequence (Q9Y2A7 whole entry partner): as the sequence (Q9Y2A7 whole entry partner) above
Method in brief: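 MDA-MB-231 cells were left untreated or treated with stapled test peptides or a scrambled control peptide. Lysates were immunoprecipitated with anti-WASF3 antibody, and the immunocomplex was western blotted for Rac1 and Rac2.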

[8] = test system: WASF3 phosphorylation in MDA-MB-231 cells; settings: inactivation of HSP90; cited from earlier work

CYFIP1 (Homo sapiens, UniProt Q7L576), sequence (Q7L576 whole entry): as the sequence (Q7L576 whole entry) above

concentration dependence of CYFIP1 pull down (CYFIP1 [1]) | CYFIP1 in the WASF3 immunocomplex (WASF3-CYFIP1 complex) | Rac2 in the WASF3 IP [7] | Compound | cell proliferation [2] | migration potential / cell motility [3] | reduction of invasion potential [4] | dose dependence of suppression of cell invasion [4] | WASF3 phosphorylation levels [5] | WASF3 protein levels (WASF3) | intracellular levels of WASF3 or CYFIP1 (CYFIP1 [6]) | KISS1 levels (KISS1) | WASF3 phosphoactivation [8] | suppression of WASF3 phosphorylation compared with 17-AAG ([5]; MDA-MB-231 cells)
concentration-dependent | not present in the immunocomplex | – | LEKKTN*TLA*IIRQL (sidechain bridge or staple) [WAHM2] | no significant difference in cell proliferation | significant reduction in cell motility | 50–75% | dose-dependent effect | dramatic decrease in WASF3 phosphorylation levels | without a reduction in WASF3 protein levels | did not affect intracellular levels of either WASF3 or CYFIP1 | increased KISS1 levels | – | –
– | – | present | SRA*LLI*TKIQNELK (sidechain bridge or staple) [SCR1] | – | – | – | – | – | – | – | – | – | –
– | – | – | C=CCNC1=C2C[C@@H](C)C[C@H](OC)[C@H](O)[C@@H](C)/C=C(\C)[C@H](OC(N)=O)[C@@H](OC)/C=C\C=C(/C)C(=O)NC(=CC1=O)C2=O [17-AAG] | – | – | – | – | – | – | – | – | reduced WASF3 phosphoactivation | –
concentration-dependent | not present in the immunocomplex | could not be detected | LEK*TNS*LAKIIRQL (sidechain bridge or staple) [WAHM1] | no significant difference in cell proliferation | significant reduction in cell motility | 50–75% | dose-dependent effect | dramatic decrease in WASF3 phosphorylation levels | without a reduction in WASF3 protein levels | did not affect intracellular levels of either WASF3 or CYFIP1 | increased KISS1 levels | – | more efficient than the 17-AAG HSP90 inhibitor

Source: paper PMC4828974 (Cancer research, 2015)
